Results taken from ChEMBL document CHEMBL2429728, “Novel Macrocyclic Amidinoureas: Potent Non-Azole Antifungals Active against Wild-Type and Resistant Candida Species” (2013).
≈ marks a conversion by molar mass, not a printed value.

Assays:
Type in all cases: functional
Nakaseomyces glabratus [1] = assay: Antifungal activity against fluconazole-resistant Candida glabrata DSY2254 increase expressing of CgCDR1 and CgCDR2 genes after 24 hrs by visually and spectrophotometric analysis; conditions: DSY2254, 24 h
Method in brief: (§1)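 Endpoint is MIC90, in μg/mL, read at 24 h by both visual inspection and spectrophotometry.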

[2] = system: Meyerozyma guilliermondii; assay: Antifungal activity against wild type Candida guilliermondii after 24 hrs by visually and spectrophotometric analysis
Candida albicans [3] = assay: Antifungal activity against fluconazole-resistant Candida albicans DSY735 expressing high level of CDR1 and CDR2 genes after 24 hrs by visually and spectrophotometric analysis; conditions: DSY735, 24 h; method in brief: as §1
Candida albicans [4] = assay: Antifungal activity against fluconazole-resistant Candida albicans DSY348 harboring ERG11 gene mutant and increase expressing of CDR1 and CDR2 genes after 24 hrs by visually and spectrophotometric analysis; conditions: DSY348, 24 h; method in brief: as §1
Candida albicans [5] = assay: Antifungal activity against fluconazole-resistant Candida albicans DSY289 harboring ERG11 gene mutant and increase expressing of CDR1 and CDR2 genes after 24 hrs by visually and spectrophotometric analysis; conditions: DSY289, 24 h; method in brief: as §1
Candida parapsilosis = assay: Antifungal activity against wild type Candida parapsilosis ATCC 34136 after 24 hrs by visually and spectrophotometric analysis; conditions: Lodderomyces parapsilosis, ATCC 34136, 24 h
Candida albicans [6] = assay: Antifungal activity against fluconazole-resistant Candida albicans DSY284 harboring ERG11 gene mutant and increase expressing of CDR1 and CDR2 genes after 24 hrs by visually and spectrophotometric analysis; conditions: DSY284, 24 h; method in brief: as §1
Candida albicans [7] = assay: Antifungal activity against fluconazole-resistant Candida albicans DSY775 harboring ERG11 gene mutant and increase expressing of CDR1 and CDR2 genes after 24 hrs by visually and spectrophotometric analysis; conditions: DSY775, 24 h; method in brief: as §1
Clavispora lusitaniae [8] = assay: Antifungal activity against Candida lusitaniae ATCC 200950 after 24 hrs by visually and spectrophotometric analysis; conditions: ATCC 200950, 24 h
Method in brief: (§2)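 Read-out is MIC90 in μg/mL, scored at 24 h both by eye and spectrophotometrically. The panel is Candida isolates that earlier reports describe as amphotericin B-resistant, with amphotericin B run alongside as the reference drug.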

Pichia kudriavzevii = assay: Antifungal activity against wild type Candida krusei ATCC 14243 after 24 hrs by visually and spectrophotometric analysis; conditions: ATCC 14243, 24 h
Candida albicans [9] = assay: Antifungal activity against Candida albicans ATCC 200955 after 24 hrs by visually and spectrophotometric analysis; conditions: ATCC 200955, 24 h; method in brief: as §1
Nakaseomyces glabratus [10] = assay: Antifungal activity against fluconazole-resistant Candida glabrata DSY756 increase expressing of CgCDR1, CgCDR2, and CgSNQ2 genes after 24 hrs by visually and spectrophotometric analysis; conditions: DSY756, 24 h; method in brief: as §1
Nakaseomyces glabratus [11] = assay: Antifungal activity against fluconazole-resistant Candida glabrata DSY2271 increase expressing of CgCDR2 genes after 24 hrs by visually and spectrophotometric analysis; conditions: DSY2271, 24 h; method in brief: as §1
Candida albicans [12] = assay: Antifungal activity against wild type Candida albicans ATCC 60193 after 24 hrs by visually and spectrophotometric analysis; conditions: ATCC 60193, 24 h
Clavispora lusitaniae [13] = assay: Antifungal activity against Candida lusitaniae ATCC 200953 after 24 hrs by visually and spectrophotometric analysis; method in brief: as §2
Candida albicans [14] = assay: Antifungal activity against fluconazole-resistant Candida albicans DSY751 harboring ERG11 gene mutant and increase expressing of MDR1 gene after 24 hrs by visually and spectrophotometric analysis; conditions: DSY751, 24 h; method in brief: as §1
Nakaseomyces glabratus [15] = assay: Antifungal activity against fluconazole-resistant Candida glabrata DSY530 increase expressing of CgCDR1 gene after 24 hrs by visually and spectrophotometric analysis; conditions: DSY530, 24 h; method in brief: as §1
Candida tropicalis [16] = assay: Antifungal activity against Candida tropicalis ATCC 200956 after 24 hrs by visually and spectrophotometric analysis; conditions: ATCC 200956, 24 h; method in brief: as §2
Clavispora lusitaniae [17] = assay: Antifungal activity against Candida lusitaniae ATCC 200952 after 24 hrs by visually and spectrophotometric analysis; method in brief: as §2
Candida tropicalis [18] = assay: Antifungal activity against wild type Candida tropicalis after 24 hrs by visually and spectrophotometric analysis
Clavispora lusitaniae [19] = assay: Antifungal activity against Candida lusitaniae ATCC 24348 after 24 hrs by visually and spectrophotometric analysis; conditions: ATCC 24348, 24 h; method in brief: as §2
Nakaseomyces glabratus [20] = assay: Antifungal activity against fluconazole-resistant Candida glabrata DSY754 increase expressing of CgCDR1 gene after 24 hrs by visually and spectrophotometric analysis; conditions: DSY754, 24 h; method in brief: as §1
Kluyveromyces marxianus = assay: Antifungal activity against wild type Candida kefyr after 24 hrs by visually and spectrophotometric analysis
Candida albicans [21] = assay: Antifungal activity against fluconazole-resistant Candida albicans DSY292 harboring ERG11 gene mutant and increase expressing of MDR1 gene after 24 hrs by visually and spectrophotometric analysis; conditions: DSY292, 24 h; method in brief: as §1
Nakaseomyces glabratus [22] = assay: Antifungal activity against wild type Candida glabrata after 24 hrs by visually and spectrophotometric analysis
Clavispora lusitaniae [23] = assay: Antifungal activity against Candida lusitaniae ATCC 60247 after 24 hrs by visually and spectrophotometric analysis; conditions: ATCC 60247, 24 h; method in brief: as §2
Clavispora lusitaniae [24] = assay: Antifungal activity against Candida lusitaniae ATCC 200951 after 24 hrs by visually and spectrophotometric analysis; method in brief: as §2
Candida albicans [25] = assay: Antifungal activity against fluconazole-resistant Candida albicans DSY296 harboring ERG11 gene mutant and increase expressing of CDR1 and CDR2 genes after 24 hrs by visually and spectrophotometric analysis; conditions: DSY296, 24 h; method in brief: as §1

Structure (SMILES) | MIC90 (Nakaseomyces glabratus [1]) [mg/L] | MIC90 [2] [mg/L] | MIC90 (Candida albicans [3]) [mg/L] | MIC90 (Candida albicans [4]) [mg/L] | MIC90 (Candida albicans [5]) [mg/L] | MIC90 (Candida parapsilosis) [mg/L] | MIC90 (Candida albicans [6]) [mg/L] | MIC90 (Candida albicans [7]) [mg/L] | MIC90 (Clavispora lusitaniae [8]) [mg/L] | MIC90 (Pichia kudriavzevii) [mg/L] | MIC90 (Candida albicans [9]) [mg/L] | MIC90 (Nakaseomyces glabratus [10]) [mg/L] | MIC90 (Nakaseomyces glabratus [11]) [mg/L] | MIC90 (Candida albicans [12]) [mg/L] | MIC90 (Clavispora lusitaniae [13]) [mg/L] | MIC90 (Candida albicans [14]) [mg/L] | MIC90 (Nakaseomyces glabratus [15]) [mg/L] | MIC90 (Candida tropicalis [16]) [mg/L] | MIC90 (Clavispora lusitaniae [17]) [mg/L] | MIC90 (Candida tropicalis [18]) [mg/L] | also measured
C/C=C/CNC(=N)NCCCCCCCCN1CCCCOc2ccccc2CNC(=N)NC1=O.O=C(O)C(F)(F)F | 64 | 16 | 8 | 8 | 8 | 8 | 16 | 16 | 8 | 32 | 8 | 64 | 64 | 16 | 16 | 16 | 64 | 16 | 8 | 8 | MIC90 (Clavispora lusitaniae [19]): 8 mg/L; MIC90 (Nakaseomyces glabratus [20]): 64 mg/L; MIC90 (Kluyveromyces marxianus): 4 mg/L; MIC90 (Candida albicans [21]): 16 mg/L; MIC90 (Nakaseomyces glabratus [22]): 64 mg/L; MIC90 (Clavispora lusitaniae [23]): 16 mg/L; MIC90 (Clavispora lusitaniae [24]): 8 mg/L; MIC90 (Candida albicans [25]): 16 mg/L
C/C=C/CNC(=N)NCCCCCCCCN1CCCCOC(=O)CCNC(=N)NC1=O.O=C(O)C(F)(F)F | 128 | 32 | 8 | 8 | 8 | 32 | 16 | 16 | 8 | 64 | 8 | 128 | 64 | 32 | 8 | 16 | 64 | 16 | 4 | 32 | MIC90 (Clavispora lusitaniae [19]): 4 mg/L; MIC90 (Nakaseomyces glabratus [20]): 64 mg/L; MIC90 (Kluyveromyces marxianus): 32 mg/L; MIC90 (Candida albicans [21]): 16 mg/L; MIC90 (Nakaseomyces glabratus [22]): 64 mg/L; MIC90 (Clavispora lusitaniae [23]): 4 mg/L; MIC90 (Clavispora lusitaniae [24]): 4 mg/L; MIC90 (Candida albicans [25]): 16 mg/L
OC(Cn1cncn1)(Cn1cncn1)c1ccc(F)cc1F [FLUCONAZOLE] | 128 (≈ 418 µM) | 4 (≈ 13.1 µM) | 64 (≈ 209 µM) | 32 (≈ 104 µM) | 256 (≈ 836 µM) | 0.5 (≈ 1.63 µM) | 256 (≈ 836 µM) | 128 (≈ 418 µM) |  | 256 (≈ 836 µM) |  | 128 (≈ 418 µM) | 64 (≈ 209 µM) | 2 (≈ 6.53 µM) |  | 256 (≈ 836 µM) | 64 (≈ 209 µM) |  |  | 2 (≈ 6.53 µM) | MIC90 (Nakaseomyces glabratus [20]): 64 mg/L (≈ 209 µM); MIC90 (Kluyveromyces marxianus): 1 mg/L (≈ 3.27 µM); MIC90 (Candida albicans [21]): 64 mg/L (≈ 209 µM); MIC90 (Nakaseomyces glabratus [22]): 16 mg/L (≈ 52.2 µM); MIC90 (Candida albicans [25]): 128 mg/L (≈ 418 µM)
C/C=C/CNC(=N)NCCCCCCCCN1CCCCCCOc2ccccc2CNC(=N)NC1=O.O=C(O)C(F)(F)F | 40 | 2 | 5 | 5 | 5 | 2 | 9 | 10 | 5 | 4 | 5 | 36 | 36 | 4 | 5 | 10 | 36 | 10 | 5 | 1 | MIC90 (Clavispora lusitaniae [19]): 5 mg/L; MIC90 (Nakaseomyces glabratus [20]): 40 mg/L; MIC90 (Kluyveromyces marxianus): 2 mg/L; MIC90 (Candida albicans [21]): 10 mg/L; MIC90 (Nakaseomyces glabratus [22]): 16 mg/L; MIC90 (Clavispora lusitaniae [23]): 5 mg/L; MIC90 (Clavispora lusitaniae [24]): 5 mg/L; MIC90 (Candida albicans [25]): 10 mg/L
C/C=C/CNC(=N)NCCCCCCCCN1CCCCCOC(=O)CCNC(=N)NC1=O.O=C(O)C(F)(F)F | 64 | 8 | 16 | 8 | 8 | 8 | 8 | 16 | 8 | 32 | 4 | 64 | 32 | 16 | 8 | 16 | 32 | 16 | 4 | 16 | MIC90 (Clavispora lusitaniae [19]): 8 mg/L; MIC90 (Nakaseomyces glabratus [20]): 32 mg/L; MIC90 (Kluyveromyces marxianus): 16 mg/L; MIC90 (Candida albicans [21]): 16 mg/L; MIC90 (Nakaseomyces glabratus [22]): 32 mg/L; MIC90 (Clavispora lusitaniae [23]): 4 mg/L; MIC90 (Clavispora lusitaniae [24]): 4 mg/L; MIC90 (Candida albicans [25]): 16 mg/L
C[C@@H]1[C@H](O)[C@@H](C)/C=C/C=C/C=C/C=C/C=C/C=C/C=C/[C@H](O[C@@H]2O[C@H](C)[C@@H](O)[C@H](N)[C@@H]2O)C[C@@H]2O[C@](O)(C[C@@H](O)C[C@@H](O)[C@H](O)CC[C@@H](O)C[C@@H](O)CC(=O)O[C@H]1C)C[C@H](O)[C@H]2C(=O)O [AMPHOTERICIN B] |  |  |  |  |  |  |  |  | 1 (≈ 1.08 µM) |  | 2 (≈ 2.16 µM) |  |  |  | 1 (≈ 1.08 µM) |  |  | 8 (≈ 8.66 µM) | 2 (≈ 2.16 µM) |  | MIC90 (Clavispora lusitaniae [19]): 0.125 mg/L (≈ 0.135 µM); MIC90 (Clavispora lusitaniae [23]): 0.125 mg/L (≈ 0.135 µM); MIC90 (Clavispora lusitaniae [24]): 1 mg/L (≈ 1.08 µM)
